Reference: ChEMBL document CHEMBL1145491, “Artemisinins inhibit Trypanosoma cruzi and Trypanosoma brucei rhodesiense in vitro growth” (Antimicrob Agents Chemother, 2007)
pIC50: −log10 of the molar value.

Assays:
Trypanosoma cruzi [1] = assay: Growth inhibition of Trypanosoma cruzi epimastigotes after 72 hrs by Alamar blue assay; assay type: functional, organism-based
Leishmania donovani [2] = assay: Growth inhibition of Leishmania donovani promastigotes after 72 hrs by Alamar blue assay; assay type: functional, organism-based
Outline: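 Parasites exposed to drug for 72 h; growth read as optical density at 600 nm against drug-free control cultures. Six drug concentrations per run, 2–5 independent runs; mean inhibition plotted against concentration, IC50 and IC90 by linear regression, reported in micromolar with standard errors of the means.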

[3] = test system: Trypanosoma brucei rhodesiense; assay: Growth inhibition of Trypanosoma brucei rhodesiense trypomastigotes after 72 hrs by Alamar blue assay; assay type: functional, organism-based
Leishmania infantum = assay: Antiparasitic activity against Leishmania infantum promastigotes assessed as parasite killing at 1.4 to 382.9 uM; assay type: functional
Leishmania major [4] = assay: Antiparasitic activity against Leishmania major promastigotes assessed as parasite killing at 750 nM; assay type: functional
Leishmania major [5] = assay: Antiparasitic activity against Leishmania major amastigotes in macrophage assessed as parasite killing at 3 to 30 uM; assay type: functional
[6] = Growth inhibition of human U937 cells at 3 mM; assay type: cell-based, U-937
Trypanosoma cruzi [7] = assay: Inhibition of ATPase in Trypanosoma cruzi at 1 uM in presence of calcium; design: scale not given: the % may be the effect or the level left
Outline: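 T. cruzi membranes were isolated by a protocol adapted from Leishmania. It was started with 2 mM ATP, and released inorganic phosphate was measured colorimetrically.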

Leishmania donovani [8] = assay: Antiparasitic activity against Leishmania donovani in hamster assessed as reduction of liver parasite burden at 25 mg/kg, po; assay type: functional; design: scale not given: the % may be the effect or the level left
Leishmania donovani [9] = assay: Antiparasitic activity against Leishmania donovani in hamster assessed as reduction of liver parasite burden at 50 mg/kg, po; assay type: functional; design: scale not given: the % may be the effect or the level left
Leishmania donovani [10] = assay: Antiparasitic activity against Leishmania donovani in hamster assessed as reduction of spleen parasite burden at 50 mg/kg, po; assay type: functional; design: scale not given: the % may be the effect or the level left
Leishmania donovani [11] = assay: Antiparasitic activity against Leishmania donovani in hamster assessed as reduction of spleen parasite burden at 25 mg/kg, po; assay type: functional; design: scale not given: the % may be the effect or the level left

Compound | pIC50 (Trypanosoma cruzi [1]) | IC90 (Trypanosoma cruzi [1]) [µM] | pIC50 (Leishmania donovani [2]) | pIC50 [3] | IC90 [3] [µM] | Activity (Leishmania infantum) [%] | Activity (Leishmania major [4]) [%] | Activity (Leishmania major [5]) [%] | inhibition at 3000 µM [6] [%] | Activity (Trypanosoma cruzi [7]) [%] | Activity (Leishmania donovani [8]) [%] | Activity (Leishmania donovani [9]) [%] | Activity (Leishmania donovani [10]) [%] | Activity (Leishmania donovani [11]) [%]
C[C@@H]1[C@H](O)[C@@H](C)/C=C/C=C/C=C/C=C/C=C/C=C/C=C/[C@H](O[C@@H]2O[C@H](C)[C@@H](O)[C@H](N)[C@@H]2O)C[C@@H]2O[C@](O)(C[C@@H](O)C[C@@H](O)[C@H](O)CC[C@@H](O)C[C@@H](O)CC(=O)O[C@H]1C)C[C@H](O)[C@H]2C(=O)O [AMPHOTERICIN B] | 5.19 | 19.6 | 5.55 | 5.55 | 11.9 | – | – | – | – | – | – | – | – | –
C[C@H]1[C@H](N2CCS(=O)(=O)CC2)O[C@@H]2O[C@@]3(C)CC[C@H]4[C@H](C)CC[C@@H]1[C@@]24OO3 [ARTEMIFONE] | 4.63 | 50.5 | 4.89 | 4.65 | 44.8 | – | – | – | – | – | – | – | – | –
C[C@@H]1CC[C@H]2[C@@H](C)C(=O)O[C@@H]3O[C@@]4(C)CC[C@@H]1[C@]32OO4 [ARTEMISININ] | 4.87 | 46.5 | 4.51 | 4.69 | 49.1 | 50 | 50 | 50 | < 5 | 24.9 | – | – | – | –
C[C@H]1[C@@H](O)O[C@@H]2O[C@@]3(C)CC[C@H]4[C@H](C)CC[C@@H]1[C@@]24OO3 [ARTENIMOL] | 4.89 | 49.2 | – | 4.61 | 49.6 | – | – | – | – | – | 75 | 75 | 75 | 75
COc1ccc2[nH]c([S+]([O-])Cc3ncc(C)c(OC)c3C)nc2c1 (centres undefined) [OMEPRAZOLE] | 3.75 | 526 | 3.47 | 3.75 | 509 | – | – | – | – | – | – | – | – | –
C[C@@H]1O[C@@H](O[C@H]2C[C@@H](O)[C@]3(CO)[C@H]4[C@H](O)C[C@]5(C)[C@@H](C6=CC(=O)OC6)CC[C@]5(O)[C@@H]4CC[C@]3(O)C2)[C@H](O)[C@H](O)[C@H]1O [OUABAIN] | < 3.35 | 953 | < 3.35 | < 3.35 | 1180 | – | – | – | – | – | – | – | – | –
N=C(N)c1ccc(OCCCCCOc2ccc(C(=N)N)cc2)cc1 [PENTAMIDINE] | 5.96 | 4.4 | 6.00 | 5.92 | 3.7 | – | – | – | – | – | – | – | – | –
C/C=C(/C)C(=O)O[C@H]1C(C)=C2[C@H]([C@@H]1OC(=O)CCCCCCC)[C@@](C)(OC(C)=O)C[C@H](OC(=O)CCC)[C@@]1(O)[C@H]2OC(=O)[C@@]1(C)O [THAPSIGARGIN] | 4.47 | 78.1 | 4.55 | 4.52 | 71.9 | – | – | – | – | 25.8 | – | – | – | –
